# Most compounds without a hit are left out; they make up all but 1.8% or so of the library.
# NPY1 pot ag – potentiators or agonists of human neuropeptide Y receptor Y1 | P25929 | 220,000 tested, 0.37% active | AID 1304 | NPY-Y1 expressing cells, potentiator/agonist activation | activation, % at 3.6 µM; in the data active = activation above about 33%, passing the limit was not always enough;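 note: cells stimulated with NPY at EC10 then isoproterenol at EC100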
# NPY-Y2 PAM-ag – human NPY-Y2 potentiation or agonism, primary screen; P49146; cells expressing NPY-Y2, potentiator/agonist read-out; activation, % at 3.6 µM; 220,000 tested, 0.45% active; in the data active = activation above about 27%;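 note: cells stimulated with NPY near EC25 plus isoproterenol at EC100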
# Target sequence (P49146 whole entry, looked up): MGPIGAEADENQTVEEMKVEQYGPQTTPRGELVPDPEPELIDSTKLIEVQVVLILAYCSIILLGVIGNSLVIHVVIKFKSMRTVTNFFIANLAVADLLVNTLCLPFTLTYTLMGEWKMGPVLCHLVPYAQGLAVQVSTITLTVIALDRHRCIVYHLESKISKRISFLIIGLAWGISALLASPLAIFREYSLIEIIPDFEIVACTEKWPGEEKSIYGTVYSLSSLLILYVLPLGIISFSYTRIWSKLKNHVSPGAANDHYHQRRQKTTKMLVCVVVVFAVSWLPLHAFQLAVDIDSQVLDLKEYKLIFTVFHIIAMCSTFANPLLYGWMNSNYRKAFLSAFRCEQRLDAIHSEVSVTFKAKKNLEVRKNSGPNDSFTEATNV
# NPY Y2 blocker – antagonists of human neuropeptide Y receptor Y2. NPY-Y2 expressing cells, antagonist mode. inhibition, % at 2.7 µM. 140,000 tested, 0.99% active. AID 793
# NPY-Y1 antag – NPY-Y1 (human) receptor antagonism | HEK293-CNG Y1 cells, membrane potential fluorescence; NPY at EC95, then isoproterenol | inhibition, % at 3.6 µM | 200,000 tested, 1% active | AID 1040;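 active = inhibition above the campaign mean inhibition of all tested compounds plus 3 SD, cut at about 20% in these data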
#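 Test system: HEK293 cells co-expressing NPY Y1 receptor and cyclic-nucleotide gated channel; Also added: NPY (25 nM), isoproterenol (1 µM), Ro 20-1724 (25 µM); Compound dosing: one concentration, 3.6 µM, in 0.4% DMSO; Timing: dye 3 h, compound 60 min room temperature, stimulation 45 min; Technique: Membrane-potential fluorescent dye readout.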
# NPY1 antag conf – confirmation of human neuropeptide Y receptor Y1 antagonists. shares compounds with NPY-Y1 antag. HEK293-CNG NPY-Y1, membrane potential fluorescence, cAMP; NPY challenge against isoproterenol-raised cAMP. inhibition, % at 3.6 µM. 1,200 tested, 21% active; in the data active = inhibition above about 20%
# NPY2 antag ctr – counter-screen for NPY-Y1 antagonists: human NPY-Y2 antagonism; shares compounds with NPY-Y1 antag; HEK293 NPY-Y2 CNG membrane potential fluorescence; cells given NPY, then isoproterenol; inhibition, % at 3.6 µM; 1,200 tested, 28% active; AID 1255
# Numbers stand for hits; n = inactive; x = no result shown. Cut-off read from the data, not from the text of the source, unless noted: active = inhibition above about 17%; inactive = the rest.
SMILES,NPY1 pot ag,NPY-Y2 PAM-ag,NPY Y2 blocker,NPY-Y1 antag,NPY1 antag conf,NPY2 antag ctr
CCCCNC(=O)c1onc(CSc2cccc(OCC)c2)c1C(=O)O,n,n,n,22,n,n
CCOc1ccc2nc(NCCNC(=O)C(C)C)c(C)cc2c1,n,n,n,n,x,x
Cc1ccc(CNc2ccc(Cl)cc2[N+](=O)[O-])cc1,n,n,n,24,n,n
CCC[N+](CC#Cc1ccccc1)(CCC)CC(=O)OC,n,n,n,n,x,x
CC(C)NC(=O)c1onc(CSc2cccc3ccccc23)c1C(=O)O,n,n,n,22,n,n
CCOC(=O)C1CCCN(c2oc(-c3ccc(OC)cc3)nc2C#N)C1 (configuration not stated),n,n,x,n,x,x
COc1cccc(C(=O)C2CCCN(Cc3cccn3-c3ccccn3)C2)c1 (configuration not stated),n,n,x,37,35,30
COCc1nnc(NC(=O)c2cc(OC)c(OC)cc2[N+](=O)[O-])s1,n,n,n,n,x,x
O=C(Nc1ccc(F)cc1)c1sc2cc(C(F)(F)F)cnc2c1-c1cccs1,n,n,n,23,n,n
c1ccc(-c2ccccc2OCCCN2CCCC2)cc1,n,n,n,n,x,x
CCCCCC(=O)NNC(=O)c1ccc(-c2ccccc2)cc1,n,n,n,n,x,x
CC(=O)Nc1ccc(S(=O)(=O)Nc2nc(C)cc(-n3nc(C)cc3C)n2)cc1,n,n,n,22.4,n,n
C=CCN1C2CCCC1CC(NC(=O)Nc1cc(C)cc(C)c1)C2 (configuration not stated),n,n,x,n,x,x
O=C(O)CCSc1nc2ccccc2s1,n,n,n,27,n,n
COc1ccc(C(=O)C(Sc2nnc(C)c(=O)[nH]2)c2ccc(OC)cc2)cc1 (configuration not stated),n,n,x,x,x,x
CCN(CC)S(=O)(=O)c1ccc(Oc2ccc(S(=O)(=O)N(CC)CC)cc2)cc1,n,n,n,31.8,20.6,n
O=C(NC1CCCC1)C(c1ccco1)N(Cc1ccccc1)C(=O)c1csnn1 (configuration not stated),n,n,n,30,n,n
CCN1CCCC1CNC(=O)C1CCN(Cc2nc(-c3cccc(Br)c3)oc2C)CC1 (configuration not stated),n,n,n,20.9,n,n
COc1ccc(-n2cc(CNCCc3ncc(C)[nH]3)c(-c3ccccc3Cl)n2)cc1,n,n,x,n,x,x
CCC(C)N1C(=O)CN(C2CCCCCC2)C(=O)C1c1ccccc1F (configuration not stated),n,n,x,24,n,n
Cc1ccccc1OCCNC(=O)/C=C/c1ccc([N+](=O)[O-])cc1,n,n,n,20,n,n
COC(=O)c1nn(-c2ccccc2)c2nnc(Cc3ccc(C)cc3)c(=O)n12,n,n,n,n,x,x
Clc1ccc(-c2c[n+](Cc3ccc(Cl)cc3Cl)c3n2CCCCC3)cc1,n,n,x,x,x,x
CCCCOC(=O)c1cc(=O)[nH]c2ccc(C)cc12,n,n,x,22,n,n
O=S1(=O)N=C2CCCCCN2C(c2ccc(Br)cc2)N1 (configuration not stated),n,n,x,n,x,x
SMILES,NPY1 pot ag,NPY-Y2 PAM-ag,NPY Y2 blocker,NPY-Y1 antag,NPY1 antag conf,NPY2 antag ctr
O=C(Cc1ccccc1Cl)Nc1cccnc1,n,n,x,n,x,x
CCN1CCc2c(sc(NC(=O)Nc3ccc(Cl)c(Cl)c3)c2C(N)=O)C1,n,n,n,n,x,x
CCOC(=O)c1c(CSc2ccc(C)cc2)n(C)c2cc(Br)c(O)c(CN(C)C)c12,n,n,x,75,60,72
CC(Cc1ccccc1)NC(=S)CN1CCCC1=S (configuration not stated),n,n,x,x,x,x
Cn1cc(Br)c(C(=O)n2cc(Br)cn2)n1,n,n,x,n,x,x
COc1ccccc1OCCCOc1ccc(C)cc1Br,n,n,n,n,x,x
CC(Nc1nc(N2CCNCC2)nc2ccccc12)c1ccccc1 (configuration not stated),n,n,x,25,28,35
O=C1N(Cc2cccc(Cl)c2)C[C@@H]2C[C@@H](c3ccsc3)N3CCC[C@@]123,n,n,x,28.7,n,n
O=C(c1ccc2c(c1)OCO2)C1CCCN(C2CCN(CCc3ccccc3)CC2)C1 (configuration not stated),n,n,x,21.9,n,23.1
COc1cccc(OCC(O)CN2CCN(c3ccccc3)CC2)c1 (configuration not stated),n,n,x,x,x,x
Oc1ccc(Cl)cc1CNn1cnnc1,n,n,x,n,x,x
CC1CCN(c2nc(-c3ccccc3O)nc3ccccc23)CC1,n,n,n,n,x,x
CCN1/C(=C/C=C/c2oc3ccc4ccccc4c3[n+]2CC)Oc2ccc3ccccc3c21,n,n,x,35,30,30
O=C(NC(=S)Nc1ccc(CN2CCCCC2)cc1)c1cccc(OCc2ccccc2)c1,n,n,x,42,42,53
CCOc1cccc2sc(N(CCN(CC)CC)C(=O)c3ccc(S(=O)(=O)N4CCCCC4)cc3)nc12,n,n,x,26,n,n
Cn1c(=NCC(O)COc2ccccc2)sc2ccccc21 (configuration not stated),n,n,n,22,n,n
N#C/C(=N\Nc1cccc2ccccc12)c1nnc2n1CCCCC2,n,n,n,20.3,n,n
Cc1nn(Cc2ccc([N+](=O)[O-])cc2)c(=O)n1-c1cccc(Cl)c1,n,n,x,n,x,x
CCOC(=O)c1[nH]c(C)c(C(=O)NCc2cccnc2)c1C,n,n,n,n,x,x
CCCN1C(=O)NC2(O)C(=O)c3ccccc3C12O (configuration not stated),n,n,n,n,x,x
Cc1ccc(C(=O)NNC(=O)c2cccc(S(=O)(=O)N3CCN(c4ccccc4)CC3)c2)cc1,n,n,n,n,x,x
Nc1c([N+](=O)[O-])c(=O)oc2ccccc12,n,n,x,n,x,x
Cc1nc(C(=O)Nc2cccc(Cl)c2Cl)nn1-c1cc(OC(C)C)c(Cl)cc1Cl,n,n,n,20,n,26
Cc1ccc(CSc2nc3ccccc3cc2C=O)cc1,n,n,n,23,n,n
CCOc1cc(/C=N/NC(=S)Nc2ccccc2C(F)(F)F)ccc1OCC(=O)N1CCOCC1,n,n,n,n,x,x
O=S(=O)(c1ccc2c(c1)OCCO2)N(Cc1ccc(F)cc1)Cc1nnc(-c2cccs2)o1,n,n,n,45,n,n
NC(=O)COC(=O)CSc1ccc2ccccc2c1,n,n,x,21.9,n,n
CN1CCN(C(=O)c2ccccc2-c2nc(-c3ccccc3)no2)CC1,n,n,n,28,n,n
